In ChEMBL document CHEMBL3045697, “Acaricidal activity of clove bud oil compounds against Dermatophagoides farinae and Dermatophagoides pteronyssinus (Acari: Pyroglyphidae)” (2003):
The source made the active and inactive calls. No cut-off for these calls is given here.

Tests used:
Dermatophagoides farinae [1] = experiment: Acaricidal activity against Dermatophagoides farinae after 24 hr by fabric disk assay; assay type: functional
[2] = test system: Dermatophagoides pteronyssinus; experiment: Acaricidal activity against Dermatophagoides pteronyssinus after 24 hr by fabric disk assay; assay type: functional
Dermatophagoides farinae [3] = experiment: Acaricidal activity against Dermatophagoides farinae assessed as mortality at 8 ug/cm2 after 72 hr by fabric disk assay relative to untreated control; assay type: functional
How it was run: (§1)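 Test material in 20 µL ethanol is applied to a 5 cm black cotton fabric disk, and control disks get ethanol alone. After drying 30 s, each disk goes into a covered 5 cm Petri dish with 25 adult mites (7–10 days old), held at 25 ± 1 °C, 75% RH, in darkness. Mortality is scored at 24, 48 and 72 h under a 20× binocular microscope, dead meaning no appendage movement when prodded with a pin. Three replicates; mean ± SE reported.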

Dermatophagoides farinae [4] = experiment: Acaricidal activity against Dermatophagoides farinae assessed as mortality at 6.4 ug/cm2 after 48 hr by fabric disk assay relative to untreated control; assay type: functional; how it was run: as §1
Dermatophagoides farinae [5] = experiment: Acaricidal activity against Dermatophagoides farinae assessed as mortality at 6.4 ug/cm2 after 24 hr by fabric disk assay relative to untreated control; assay type: functional; how it was run: as §1
[6] = test system: Dermatophagoides pteronyssinus; experiment: Acaricidal activity against Dermatophagoides pteronyssinus assessed as mortality at 6.4 to 8 ug/cm2 after 24 to 72 hr by fabric disk assay relative to untreated control; assay type: functional, organism-based; how it was run: as §1
Dermatophagoides farinae [7] = experiment: Acaricidal activity against Dermatophagoides farinae assessed as mortality at 8 ug/cm2 after 48 hr by fabric disk assay relative to untreated control; assay type: functional; how it was run: as §1
Dermatophagoides farinae [8] = experiment: Acaricidal activity against Dermatophagoides farinae assessed as mortality at 8 ug/cm2 after 24 hr by fabric disk assay relative to untreated control; assay type: functional; how it was run: as §1
Dermatophagoides farinae [9] = experiment: Acaricidal activity against Dermatophagoides farinae assessed as mortality at 6.4 ug/cm2 after 72 hr by fabric disk assay relative to untreated control; assay type: functional; how it was run: as §1
Dermatophagoides farinae [10] = experiment: Acaricidal activity against Dermatophagoides farinae assessed as mortality at 9.6 ug/cm2 after 72 hr by fabric disk assay relative to untreated control; assay type: functional; how it was run: as §1
[11] = test system: Dermatophagoides pteronyssinus; experiment: Acaricidal activity against Dermatophagoides pteronyssinus assessed as mortality at 9.6 to 12.7 ug/cm2 after 24 to 72 hr by fabric disk assay relative to untreated control; assay type: functional, organism-based
How it was run: (§2)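 Contact bioassay: compound in 20 µL ethanol applied to 5 cm black cotton fabric disks, air-dried 30 s, then placed in Petri dishes with 25 adult mites (7-10 days old). Held at 25 ± 1 °C, 75% RH, in darkness. Controls received ethanol only. Triplicate; mean ± SE.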

Dermatophagoides farinae [12] = experiment: Acaricidal activity against Dermatophagoides farinae assessed as mortality at 12.7 ug/cm2 after 48 hr by fabric disk assay relative to untreated control; assay type: functional; how it was run: as §1
Dermatophagoides farinae [13] = experiment: Acaricidal activity against Dermatophagoides farinae assessed as mortality at 12.7 ug/cm2 after 72 hr by fabric disk assay relative to untreated control; assay type: functional; how it was run: as §1
Dermatophagoides farinae [14] = experiment: Acaricidal activity against Dermatophagoides farinae assessed as mortality at 9.6 ug/cm2 after 24 hr by fabric disk assay relative to untreated control; assay type: functional; how it was run: as §1
Dermatophagoides farinae [15] = experiment: Acaricidal activity against Dermatophagoides farinae assessed as mortality at 12.7 ug/cm2 after 24 hr by fabric disk assay relative to untreated control; assay type: functional; how it was run: as §1
Dermatophagoides farinae [16] = experiment: Acaricidal activity against Dermatophagoides farinae assessed as mortality at 9.6 ug/cm2 after 48 hr by fabric disk assay relative to untreated control; assay type: functional; how it was run: as §1
Dermatophagoides farinae [17] = experiment: Acaricidal activity against Dermatophagoides farinae assessed as mortality at 38.2 ug/cm2 after 24 hr by fabric disk assay relative to untreated control; assay type: functional; how it was run: as §1
Dermatophagoides farinae [18] = experiment: Acaricidal activity against Dermatophagoides farinae assessed as mortality at 50.9 ug/cm2 after 48 hr by fabric disk assay relative to untreated control; assay type: functional; how it was run: as §1
Dermatophagoides farinae [19] = experiment: Acaricidal activity against Dermatophagoides farinae assessed as mortality at 50.9 ug/cm2 after 72 hr by fabric disk assay relative to untreated control; assay type: functional; how it was run: as §1
Dermatophagoides farinae [20] = experiment: Acaricidal activity against Dermatophagoides farinae assessed as mortality at 50.9 ug/cm2 after 24 hr by fabric disk assay relative to untreated control; assay type: functional; how it was run: as §1
Dermatophagoides farinae [21] = experiment: Acaricidal activity against Dermatophagoides farinae assessed as mortality at 38.2 ug/cm2 after 72 hr by fabric disk assay relative to untreated control; assay type: functional; how it was run: as §1
Dermatophagoides farinae [22] = experiment: Acaricidal activity against Dermatophagoides farinae assessed as mortality at 38.2 ug/cm2 after 48 hr by fabric disk assay relative to untreated control; assay type: functional; how it was run: as §1
[23] = test system: Dermatophagoides pteronyssinus; experiment: Acaricidal activity against Dermatophagoides pteronyssinus assessed as mortality at 38.2 to 50.9 ug/cm2 after 24 to 72 hr by fabric disk assay relative to untreated control; assay type: functional, organism-based; how it was run: as §2
[24] = test system: Dermatophagoides pteronyssinus; experiment: whole plant or invertebrate; assay type: functional; settings: 24 h
[25] = test system: Dermatophagoides pteronyssinus; experiment: whole plant or invertebrate; assay type: functional; settings: 24 h; remark: listed apart in the source
Dermatophagoides farinae [26] = experiment: whole plant or invertebrate; assay type: functional; settings: 24 h
Dermatophagoides farinae [27] = experiment: whole plant or invertebrate; assay type: functional; settings: 24 h; remark: listed apart in the source
Dermatophagoides farinae [28] = experiment: Acaricidal activity against Dermatophagoides farinae assessed as mortality at 15.9 ug/cm2 after 72 hr by fabric disk assay relative to untreated control; assay type: functional; how it was run: as §1
[29] = test system: Dermatophagoides pteronyssinus; experiment: Acaricidal activity against Dermatophagoides pteronyssinus assessed as mortality at 15.9 to 19.1 ug/cm2 after 24 to 72 hr by fabric disk assay relative to untreated control; assay type: functional, organism-based; how it was run: as §2
Dermatophagoides farinae [30] = experiment: Acaricidal activity against Dermatophagoides farinae assessed as mortality at 19.1 ug/cm2 after 72 hr by fabric disk assay relative to untreated control; assay type: functional; how it was run: as §1
Dermatophagoides farinae [31] = experiment: Acaricidal activity against Dermatophagoides farinae assessed as mortality at 19.1 ug/cm2 after 48 hr by fabric disk assay relative to untreated control; assay type: functional; how it was run: as §1
Dermatophagoides farinae [32] = experiment: Acaricidal activity against Dermatophagoides farinae assessed as mortality at 19.1 ug/cm2 after 24 hr by fabric disk assay relative to untreated control; assay type: functional; how it was run: as §1
Dermatophagoides farinae [33] = experiment: Acaricidal activity against Dermatophagoides farinae assessed as mortality at 15.9 ug/cm2 after 48 hr by fabric disk assay relative to untreated control; assay type: functional; how it was run: as §1
Dermatophagoides farinae [34] = experiment: Acaricidal activity against Dermatophagoides farinae assessed as mortality at 15.9 ug/cm2 after 24 hr by fabric disk assay relative to untreated control; assay type: functional; how it was run: as §1

SMILES | LD50 (Dermatophagoides farinae [1]) [microg/cm2] | LD50 [2] [microg/cm2] | mortality at 8 µg/cm2 (Dermatophagoides farinae [3]) [%] | mortality at 6.4 µg/cm2 (Dermatophagoides farinae [4]) [%] | mortality at 6.4 µg/cm2 (Dermatophagoides farinae [5]) [%] | Activity [6] | mortality at 8 µg/cm2 (Dermatophagoides farinae [7]) [%] | mortality at 8 µg/cm2 (Dermatophagoides farinae [8]) [%] | mortality at 6.4 µg/cm2 (Dermatophagoides farinae [9]) [%] | mortality at 25.5 µg/cm2 [24] [%] | mortality at 25.5 µg/cm2 [25] [%] | mortality at 25.5 µg/cm2 (Dermatophagoides farinae [26]) [%] | mortality at 25.5 µg/cm2 (Dermatophagoides farinae [27]) [%] | also measured
CC=Cc1ccc(O)c(OC)c1 (mixture of isomers) [CIS/TRANS-ISOEUGENOL] | 5.17 | 1.55 | 92 | 66 | 66 | Active | 92 | 92 | 66 |  |  |  |  | 
O=C(OCc1ccccc1)c1ccccc1 [BENZYL BENZOATE] | 9.22 | 6.59 |  |  |  |  |  |  |  |  |  |  |  | mortality at 9.6 µg/cm2 (Dermatophagoides farinae [10]): 47%; Activity [11]: Active; mortality at 12.7 µg/cm2 (Dermatophagoides farinae [12]): 96%; mortality at 12.7 µg/cm2 (Dermatophagoides farinae [13]): 96%; mortality at 9.6 µg/cm2 (Dermatophagoides farinae [14]): 47%; mortality at 12.7 µg/cm2 (Dermatophagoides farinae [15]): 85%; mortality at 9.6 µg/cm2 (Dermatophagoides farinae [16]): 47%
CCN(CC)C(=O)c1cccc(C)c1 [DIETHYLTOLUAMIDE] | 37.59 | 17.98 |  |  |  |  |  |  |  |  |  |  |  | mortality at 38.2 µg/cm2 (Dermatophagoides farinae [17]): 41%; mortality at 50.9 µg/cm2 (Dermatophagoides farinae [18]): 83%; mortality at 50.9 µg/cm2 (Dermatophagoides farinae [19]): 85%; mortality at 50.9 µg/cm2 (Dermatophagoides farinae [20]): 79%; mortality at 38.2 µg/cm2 (Dermatophagoides farinae [21]): 41%; mortality at 38.2 µg/cm2 (Dermatophagoides farinae [22]): 41%; Activity [23]: Active
C=CCc1ccc(O)c(OC)c1 [EUGENOL] | 5.47 | 3.71 | 85 | 50 | 50 | Active | 85 | 85 | 50 | 100 | 21 | 100 | 11 | 
C=CCc1ccc(OC(C)=O)c(OC)c1 [EUGENYL ACETATE] | 14.16 | 5.41 |  |  |  |  |  |  |  | 100 | 17 | 100 | 12 | mortality at 15.9 µg/cm2 (Dermatophagoides farinae [28]): 65%; Activity [29]: Active; mortality at 19.1 µg/cm2 (Dermatophagoides farinae [30]): 88%; mortality at 19.1 µg/cm2 (Dermatophagoides farinae [31]): 88%; mortality at 19.1 µg/cm2 (Dermatophagoides farinae [32]): 88%; mortality at 15.9 µg/cm2 (Dermatophagoides farinae [33]): 65%; mortality at 15.9 µg/cm2 (Dermatophagoides farinae [34]): 65%
C/C=C\c1ccc(O)c(OC)c1 [ISOEUGENOL] |  |  |  |  |  |  |  |  |  | 100 | 32 | 100 | 21 | 
